Experimental data from PMC7490525 (Biochemistry and Biophysics Reports, 2020).
Where two headings read alike, the source gives them in different places. Marks after values point to notes of the source that are not given here.

Assays:
[1] = system: organic anion transporting polypeptides (OATPs); test: Effect of coincubated or pretreated compounds on BSP uptake by Caco-2 cells; assay type: cell-based, human; conditions: 37 °C, 5 min; for Decrease of BSP uptake on coincubation: 5 μM BSP with 100 μM compound, Caco-2 cells; for Ki: read-out: Inhibition constant (Ki) for BSP uptake, Dixon plot, competitive, 2, 5 or 10 μM BSP, PFCA 25, 50 or 100 μM, pH 6.0
Caco-2 cells [2] = assay type: in vitro ADME, human; conditions: 1 μM PFCA, pH 6.0, 37 °C, 5 min
Caco-2 cells [3] = conditions: cited from earlier work
[4] = system: organic anion transporting polypeptides (OATPs); conditions: Caco-2 cells; cited from earlier work
Caco-2 cells [5] = test: Uptake of BSP from the apical membrane of Caco-2 cells; assay type: in vitro ADME, human
How it was run: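 Confluent Caco-2 cells (passage 54–70, 2 weeks on collagen) preincubated 20 min, then exposed to BSP in Hanks' buffer with glucose plus MES or HEPES. Conditions: 5 μM for 5 min at 37 °C pH 6.0 (control); pH 5.0/7.4/8.5; 4 °C; or Na+-free (KCl or choline chloride). Time course ran to 60 min; varied concentrations were fitted to carrier-mediated plus diffusion terms. Cell extracts normalised to protein; n=3–8.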

Caco-2 cells [6] = conditions: cited from earlier work; remark: listed apart in the source
[7] = coincubation of 5 μM BSP with 100 μM compound
[8] = 5 μM BSP, 37 °C, pH 6.0, up to 60 min
[9] = Caco-2 cells, 37 °C, pH 6.0, 5 min, BSP 0.5–100 μM

[N-]=[N+]=[N-].[Na+] [NaN3, sodium azide]
Relative uptake rate of BSP (% of control) ([1]; cells treated with 10 mM NaN3 for 20 min, then 5 μM BSP): 106.4 ± 6.8 % of control

O=C(O)C(F)(F)C(F)(F)C(F)(F)C(F)(F)C(F)(F)F [PFHxA, Perfluorohexanoic acid]
Uptake of PFCA by Caco-2 cells (rank among C6–C12) (Caco-2 cells [2]): the lowest

COc1ccc(Cl)cc1C(=O)NCCc1ccc(S(=O)(=O)NC(=O)NC2CCCCC2)cc1 [Glibenclamide, glibenclamide]
Decrease of BSP uptake on coincubation [1]: 48% | Relative uptake rate of BSP (% of control) [1, 7]: 52.2 ± 3.5 ^d % of control

O=C(O)C(F)(F)C(F)(F)C(F)(F)C(F)(F)C(F)(F)C(F)(F)C(F)(F)F [PFOA, Perfluorooctanoic acid]
Uptake of PFCA by Caco-2 cells (rank among C6–C12) (Caco-2 cells [2]): third highest | Vmax of PFOA uptake (Caco-2 cells [3]; PFOA 1–500 μM): 457 pmol/mg protein/min | Km (Caco-2 cells [3]; read-out: Km of PFOA uptake, PFOA 1–500 μM): 8.3 µM | Decrease of BSP uptake on coincubation [1]: 27–55% | Ki [1]: 62.2 ± 1.3 µM

O=C(O)C(F)(F)C(F)(F)C(F)(F)C(F)(F)C(F)(F)C(F)(F)C(F)(F)C(F)(F)C(F)(F)C(F)(F)F [PFUnDA, perfluoroundecanoic acid]
Decrease of BSP uptake on coincubation [1]: 27–55%

CO[C@H]1/C=C/O[C@@]2(C)Oc3c(C)c(O)c4c(O)c(cc(O)c4c3C2=O)NC(=O)/C(C)=C\C=C\[C@H](C)[C@H](O)[C@@H](C)[C@@H](O)[C@@H](C)[C@H](OC(C)=O)[C@@H]1C [rifamycin SV]
Decrease of BSP uptake on coincubation [4]: 40%

O=C(O)C(F)(F)C(F)(F)C(F)(F)C(F)(F)C(F)(F)C(F)(F)F [PFHpA, perfluoroheptanoic acid]
Decrease of BSP uptake on coincubation [1]: 27–55%

O=C1OC(c2ccc(O)c(S(=O)(=O)O)c2)(c2ccc(O)c(S(=O)(=O)O)c2)c2c(Br)c(Br)c(Br)c(Br)c21 [BSP, sulfobromophthalein]
Relative uptake rate (% of control) (Caco-2 cells [5]; 5 μM BSP, 4 °C and pH 6.0, 5 min, control 37 °C and pH 6.0): 49.9 ± 3.1 ^d % of control | Relative uptake rate (% of control) (Caco-2 cells [5]; 5 μM BSP, 37 °C and pH 5.0, 5 min, control 37 °C and pH 6.0): 101.7 ± 5.1 % of control | Relative uptake rate (% of control) (Caco-2 cells [5]; 5 μM BSP, 37 °C and pH 7.4, 5 min, control 37 °C and pH 6.0): 105.2 ± 5.3 % of control | Relative uptake rate (% of control) (Caco-2 cells [5]; 5 μM BSP, 37 °C and pH 8.5, 5 min, control 37 °C and pH 6.0): 101.6 ± 1.3 % of control | Relative uptake rate (% of control) (Caco-2 cells [5]; 5 μM BSP, 37 °C, 5 min, Na+-free medium (NaCl replaced with KCl)): 95.0 ± 7.4 % of control | Relative uptake rate (% of control) (Caco-2 cells [5]; 5 μM BSP, 37 °C, 5 min, Na+-free medium (NaCl replaced with choline chloride)): 81.0 ± 4.0 % of control | Time at which BSP uptake plateaued (Caco-2 cells [5]; [8]): about 15 min | Time until which BSP uptake increased linearly (Caco-2 cells [5]; [8]): 10 min | Reduction of BSP uptake at low temperature (Caco-2 cells [5]; 4 °C, pH 6.0, versus 37 °C): 50% | Contribution of carrier-mediated uptake to BSP uptake (Caco-2 cells [5]; Caco-2 cells): approximately 70% | Contribution of uptake via simple diffusion to BSP uptake (Caco-2 cells [5]; Caco-2 cells): ~30% | Vmax of BSP uptake (Caco-2 cells [5]; [9]): 1.15 ± 0.07 nmol (mg protein)^−1 (5 min)^−1 | kd (coefficient of passive diffusion) of BSP uptake (Caco-2 cells [5]; [9]): 38.2 ± 0.53 μL (mg protein)^−1 (5 min)^−1 | Km (Caco-2 cells [5]; read-out: Km of BSP uptake, Caco-2 cells, 37 °C, pH 6.0, 5 min, BSP 0.5–100 μM): 13.9 ± 1.3 µM

O=C(O)C(F)(F)C(F)(F)C(F)(F)C(F)(F)C(F)(F)C(F)(F)C(F)(F)C(F)(F)C(F)(F)F [PFDA, perfluorodecanoic acid]
Decrease of BSP uptake on coincubation [1]: 27–55% | Ki [1]: 43.2 ± 0.3 µM

C[C@]12CC[C@@H]3c4ccc(OS(=O)(=O)O)cc4CC[C@H]3[C@@H]1CCC2=O [estrone-3-sulfate]
Km (Caco-2 cells [6]; read-out: Km of estrone-3-sulfate, ref Gram et al. [27]): 23 µM | Km (Caco-2 cells [6]; read-out: Km of estrone-3-sulfate, ref Kis et al. [26]): 6 µM | Km (Caco-2 cells [6]; read-out: Km of estrone-3-sulfate, ref Sai et al. [4]): 1.8 µM | Decrease of BSP uptake on coincubation [4]: 39%

O=C(O)C(F)(F)C(F)(F)C(F)(F)C(F)(F)C(F)(F)C(F)(F)C(F)(F)C(F)(F)F [PFNA, perfluorononanoic acid]
Uptake of PFCA by Caco-2 cells (rank among C6–C12) (Caco-2 cells [2]): the highest | Decrease of BSP uptake on coincubation [1]: 27–55% | Ki [1]: 35.3 ± 0.1 µM

O=S(=O)(O)C(F)(F)C(F)(F)C(F)(F)C(F)(F)C(F)(F)C(F)(F)C(F)(F)C(F)(F)F [PFOS, perfluorooctane sulfonate]
Decrease of BSP uptake on coincubation [1]: 54% | Relative uptake rate of BSP (% of control) [1, 7]: 46.1 ± 4.5 ^d % of control

O=[N+]([O-])c1ccc(O)c([N+](=O)[O-])c1 [DNP, 2,4-dinitrophenol]
Relative uptake rate of BSP (% of control) ([1]; cells treated with 1 mM DNP for 20 min, then 5 μM BSP): 105.9 ± 10.0 % of control
